In ChEMBL document CHEMBL3286335, “Synthesis of 2,3,6-trideoxy sugar triazole hybrids as potential new broad spectrum antimicrobial agents” (Eur J Med Chem, 2014):
≈ marks a conversion by molar mass, not a printed value.

Assays:
Format in all cases: functional
Staphylococcus aureus [1] = experiment: Antimicrobial activity against Staphylococcus aureus ATCC 25923 after 24 hrs by microbroth dilution method; conditions: ATCC 25923, 24 h
Procedure, shortened: (§1)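 Broth microdilution per NCCLS guidelines. Bacteria in Mueller-Hinton broth; fungi in MOPS-buffered RPMI 1640. Test compounds at 50-0.36 µg/mL, standard drugs over 32-0.0018 µg/mL. Inoculum 1-5 × 10^3 cells/mL, 35 °C in a moist chamber. A492 read at 24 h for bacteria, 48 h for C. albicans, 72 h for A. fumigatus, C. neoformans and S. schenckii, 96 h for T. mentagrophytes. MIC taken as 90% growth inhibition relative to growth control.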

Staphylococcus aureus [2] = experiment: Antimicrobial activity against methicillin-resistant Staphylococcus aureus after 24 hrs by microbroth dilution method
Procedure, shortened: (§2)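 Microbroth dilution in Mueller Hinton broth, following NCCLS guidelines. Test compounds were run at 50-0.36 µg/mL against an initial inoculum of 1-5 × 10^3 cells/mL. Plates were incubated in a moist chamber at 35 °C, and absorbance at 492 nm was read after 24 h. MIC was taken as 90% growth inhibition relative to the growth control.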

Klebsiella pneumoniae = experiment: Antimicrobial activity against Klebsiella pneumoniae ATCC 27736 after 24 hrs by microbroth dilution method; conditions: ATCC 27736, 24 h; procedure, shortened: as §1
Escherichia coli = experiment: Antimicrobial activity against Escherichia coli ATCC 9637 after 24 hrs by microbroth dilution method; conditions: ATCC 9637, 24 h; procedure, shortened: as §1
Pseudomonas aeruginosa = experiment: Antimicrobial activity against Pseudomonas aeruginosa ATCC BAA-427 after 24 hrs by microbroth dilution method; conditions: ATCC BAA-427, 24 h; procedure, shortened: as §1
Staphylococcus aureus [3] = experiment: Antimicrobial activity against vancomycin-resistant Staphylococcus aureus after 24 hrs by microbroth dilution method; procedure, shortened: as §2
Candida albicans = experiment: Antimicrobial activity against Candida albicans after 48 hrs by microbroth dilution method; procedure, shortened: as §1
Aspergillus fumigatus = experiment: Antimicrobial activity against Aspergillus fumigatus after 72 hrs by microbroth dilution method; procedure, shortened: as §1
Cryptococcus neoformans = experiment: Antimicrobial activity against Cryptococcus neoformans after 72 hrs by microbroth dilution method; procedure, shortened: as §1
Sporothrix schenckii = experiment: Antimicrobial activity against Sporothrix schenckii after 72 hrs by microbroth dilution method; procedure, shortened: as §1
[4] = tested on: Trichophyton mentagrophytes; experiment: Antimicrobial activity against Trichophyton mentagrophytes after 96 hrs by microbroth dilution method; procedure, shortened: as §1

In the case of CC(C)CCO[C@@H]1C=CC(=O)[C@@H](Cn2cc(CCn3cc(C4CC4)nn3)nn2)O1, the MIC (Staphylococcus aureus [1]) is reported as 25 µg/mL (≈ 62.4 µM), the MIC (Staphylococcus aureus [2]) is reported as over 50 µg/mL and the MIC (Klebsiella pneumoniae) is reported as over 50 µg/mL. The MIC (Escherichia coli) was over 50 µg/mL, the MIC (Pseudomonas aeruginosa) was over 50 µg/mL and the MIC (Staphylococcus aureus [3]) was over 50 µg/mL. For the same compound, the MIC (Candida albicans) was 50 µg/mL (≈ 125 µM), the MIC (Aspergillus fumigatus) was over 50 µg/mL and the MIC (Cryptococcus neoformans) was 50 µg/mL (≈ 125 µM). The MIC (Sporothrix schenckii) was over 50 µg/mL and the MIC [4] was over 50 µg/mL.

Work on CC(C)CCO[C@@H]1C=CC(=O)[C@@H](Cn2cc(CCn3cc(-c4ccccc4)nn3)nn2)O1 yielded an MIC (Staphylococcus aureus [1]) of 50 µg/mL (≈ 115 µM), an MIC (Staphylococcus aureus [2]) of over 50 µg/mL and an MIC (Klebsiella pneumoniae) of over 50 µg/mL. It also gave an MIC (Escherichia coli) of over 50 µg/mL, an MIC (Pseudomonas aeruginosa) of over 50 µg/mL and an MIC (Staphylococcus aureus [3]) of over 50 µg/mL. The MIC (Candida albicans) was 50 µg/mL (≈ 115 µM), the MIC (Aspergillus fumigatus) was over 50 µg/mL and the MIC (Cryptococcus neoformans) was 50 µg/mL (≈ 115 µM). For the same compound, the MIC (Sporothrix schenckii) was 50 µg/mL (≈ 115 µM) and the MIC [4] was 50 µg/mL (≈ 115 µM).

For CC1(C)S[C@@H]2[C@H](NC(=O)[C@H](N)c3ccccc3)C(=O)N2[C@H]1C(=O)O [AMPICILLIN], the MIC (Staphylococcus aureus [1]) was 12.5 µg/mL (≈ 35.8 µM), the MIC (Staphylococcus aureus [2]) was 0.78 µg/mL (≈ 2.23 µM) and the MIC (Klebsiella pneumoniae) was 12.5 µg/mL (≈ 35.8 µM). It also gave an MIC (Escherichia coli) of 50 µg/mL (≈ 143 µM), an MIC (Pseudomonas aeruginosa) of over 50 µg/mL and an MIC (Staphylococcus aureus [3]) of 0.78 µg/mL (≈ 2.23 µM).

O=C(O)c1cn(C2CC2)c2cc(N3CCNCC3)c(F)cc2c1=O [CIPROFLOXACIN] showed an MIC (Staphylococcus aureus [1]) of 0.09 µg/mL (≈ 0.272 µM), an MIC (Staphylococcus aureus [2]) of 0.38 µg/mL (≈ 1.15 µM) and an MIC (Klebsiella pneumoniae) of 0.01 µg/mL (≈ 0.0302 µM). For the same compound, the MIC (Pseudomonas aeruginosa) was 0.09 µg/mL (≈ 0.272 µM) and the MIC (Staphylococcus aureus [3]) was 0.38 µg/mL (≈ 1.15 µM).

Clc1ccccc1C(c1ccccc1)(c1ccccc1)n1ccnc1 [CLOTRIMAZOLE] showed an MIC (Candida albicans) of 0.25 µg/mL (≈ 0.725 µM), an MIC (Aspergillus fumigatus) of 8 µg/mL (≈ 23.2 µM) and an MIC (Cryptococcus neoformans) of 0.25 µg/mL (≈ 0.725 µM). The MIC (Sporothrix schenckii) was 4 µg/mL (≈ 11.6 µM) and the MIC [4] was 2 µg/mL (≈ 5.8 µM).

With OC(Cn1cncn1)(Cn1cncn1)c1ccc(F)cc1F [FLUCONAZOLE] the MIC (Candida albicans) was 1 µg/mL (≈ 3.27 µM), the MIC (Aspergillus fumigatus) was over 32 µg/mL and the MIC (Cryptococcus neoformans) was 2 µg/mL (≈ 6.53 µM). For the same compound, the MIC (Sporothrix schenckii) was 4 µg/mL (≈ 13.1 µM) and the MIC [4] was 16 µg/mL (≈ 52.2 µM).

Nc1nc(=O)[nH]cc1F [FLUCYTOSINE] was tested, and the MIC (Candida albicans) was 0.25 µg/mL (≈ 1.94 µM), the MIC (Aspergillus fumigatus) was over 32 µg/mL and the MIC (Cryptococcus neoformans) was 0.13 µg/mL (≈ 1.01 µM). It also gave an MIC (Sporothrix schenckii) of over 32 µg/mL and an MIC [4] of over 32 µg/mL.

For CN[C@@H]1[C@@H](O)[C@@H](O[C@@H]2[C@@H](O)[C@H](O[C@H]3O[C@H]([C@@H](C)NC)CC[C@H]3N)[C@@H](N)C[C@H]2N)OC[C@]1(C)O [GENTAMICIN C1], the MIC (Staphylococcus aureus [1]) was 0.39 µg/mL (≈ 0.817 µM), the MIC (Staphylococcus aureus [2]) was 1.56 µg/mL (≈ 3.27 µM) and the MIC (Klebsiella pneumoniae) was 1.56 µg/mL (≈ 3.27 µM). The MIC (Escherichia coli) was 1.56 µg/mL (≈ 3.27 µM), the MIC (Pseudomonas aeruginosa) was 0.39 µg/mL (≈ 0.817 µM) and the MIC (Staphylococcus aureus [3]) was 1.56 µg/mL (≈ 3.27 µM).

In the case of COc1cccc(OC)c1C(=O)N[C@@H]1C(=O)N2[C@@H]1SC(C)(C)[C@@H]2C(=O)O [METHICILLIN], the MIC (Staphylococcus aureus [1]) is reported as 0.04 µg/mL (≈ 0.105 µM), the MIC (Klebsiella pneumoniae) is reported as 6.25 µg/mL (≈ 16.4 µM) and the MIC (Escherichia coli) is reported as 50 µg/mL (≈ 131 µM). The MIC (Pseudomonas aeruginosa) was over 50 µg/mL.

For Clc1ccc(COC(Cn2ccnc2)c2ccc(Cl)cc2Cl)c(Cl)c1 (configuration not stated) [MICONAZOLE], the MIC (Candida albicans) was 25 µg/mL (≈ 60.1 µM), the MIC (Aspergillus fumigatus) was 12.5 µg/mL (≈ 30 µM) and the MIC (Cryptococcus neoformans) was 12.5 µg/mL (≈ 30 µM). It also gave an MIC (Sporothrix schenckii) of 3.12 µg/mL (≈ 7.5 µM) and an MIC [4] of 0.78 µg/mL (≈ 1.87 µM).

Work on CN[C@H](CC(C)C)C(=O)N[C@H]1C(=O)N[C@@H](CC(N)=O)C(=O)N[C@H]2C(=O)N[C@H]3C(=O)N[C@H](C(=O)N[C@H](C(=O)O)c4cc(O)cc(O)c4-c4cc3ccc4O)[C@H](O)c3ccc(c(Cl)c3)Oc3cc2cc(c3O[C@@H]2O[C@H](CO)[C@@H](O)[C@H](O)[C@H]2O[C@H]2C[C@](C)(N)[C@H](O)[C@H](C)O2)Oc2ccc(cc2Cl)[C@H]1O [VANCOMYCIN] yielded an MIC (Staphylococcus aureus [1]) of 12.5 µg/mL (≈ 8.63 µM), an MIC (Klebsiella pneumoniae) of 12.5 µg/mL (≈ 8.63 µM) and an MIC (Escherichia coli) of 12.5 µg/mL (≈ 8.63 µM). It also gave an MIC (Pseudomonas aeruginosa) of over 50 µg/mL.
